Experiment [1] deals with T1, Proto-oncogene tyrosine-protein kinase Src (Homo sapiens, UniProt P12931). Put plainly: Inhibitory activity against human c-Src Kinase was measured using ELISA assay. The gist of the method:
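Src (3 units/reaction) and cdc2 substrate peptide were preincubated with compound for 10 min at 30 °C in 50 mM Tris-HCl pH 7.5, 10 mM MgCl2, 0.1 mM EGTA and 0.5 mM Na3VO4. ATP was added to 100 μM final, the reaction ran 1 h at 30 °C, and EDTA stopped it. Phosphotyrosine was read by ELISA kit.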

Experiment [2] addresses T1, Proto-oncogene tyrosine-protein kinase Src. As to the kind of experiment: Inhibition of Src Kinase at 1 uM.
Experiment [3] shares this target. Put plainly: Inhibition of Src Kinase at 0.1 mM ATP. The method in brief: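 Compound is preincubated 10 min at 30 °C, then the reaction is started with ATP (100 μM final) and run 1 h at 30 °C. It is stopped with EDTA and read by ELISA for tyrosine phosphorylation. Compounds are run in duplicate; values are the mean of at least two determinations.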
Experiment [4] shares this target. Put plainly: Inhibition of Src Kinase at 1 mM ATP. The method in brief:
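Src ELISA kinase assay with Src (3 units/reaction) and cdc2 substrate peptide in Tris-HCl pH 7.5 buffer with MgCl₂, EGTA and vanadate. After a 10 min, 30 °C preincubation with compound, the reaction is started with ATP raised to 1 mM and run 1 h at 30 °C. It is stopped with EDTA and phosphotyrosine is detected by ELISA.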

The target is the same in experiment [5]. Put plainly: Inhibition of Src Kinase at 5 mM ATP. The method in brief:
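Same Src ELISA format: enzyme at 3 units/reaction, cdc2 peptide substrate, Tris-HCl pH 7.5/MgCl₂/EGTA/Na₃VO₄ buffer, and 10 min compound preincubation at 30 °C. ATP is raised to 5 mM to start the reaction, which runs 1 h at 30 °C. It is quenched with EDTA and phosphorylation is read by ELISA.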

Structures are written as SMILES.

T1 sequence (P12931 2-536 limits assumed): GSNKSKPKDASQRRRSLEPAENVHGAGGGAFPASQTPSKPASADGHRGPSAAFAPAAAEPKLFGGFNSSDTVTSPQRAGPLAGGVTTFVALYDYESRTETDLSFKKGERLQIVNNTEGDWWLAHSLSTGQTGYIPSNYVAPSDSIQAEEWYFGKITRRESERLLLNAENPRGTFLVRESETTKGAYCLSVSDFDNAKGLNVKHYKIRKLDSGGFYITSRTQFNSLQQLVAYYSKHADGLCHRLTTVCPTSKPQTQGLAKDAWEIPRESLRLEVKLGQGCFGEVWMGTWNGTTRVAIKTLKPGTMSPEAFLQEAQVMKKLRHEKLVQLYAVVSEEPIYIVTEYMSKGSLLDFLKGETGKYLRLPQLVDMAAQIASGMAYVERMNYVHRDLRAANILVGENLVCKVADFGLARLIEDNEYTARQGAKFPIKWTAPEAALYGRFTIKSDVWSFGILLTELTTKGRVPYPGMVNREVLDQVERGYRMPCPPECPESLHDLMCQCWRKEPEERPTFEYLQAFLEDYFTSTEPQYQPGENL

Molecule `COc1cccc2ncc(C#N)c(Nc3ccc(Cl)cc3Cl)c12` showed an IC50 in experiment [1] of 1200 nM.
Molecule `CCOC(=O)c1cnc2cc(OC)c(OC)cc2c1Nc1ccc(Cl)cc1Cl` gave an inhibition in experiment [2] of less than 20%.
The same measure, in the same setting: as for `N#Cc1cnc2ccccc2c1Nc1ccc(Cl)cc1Cl`, the figure is less than 20%.
`COc1ccc2ncc(C#N)c(Nc3ccc(Cl)cc3Cl)c2c1` displayed an IC50 in experiment [1] of 320 nM.
On the same count and under the same terms, as for `COc1cc2ncc(C#N)c(Nc3ccc(Cl)cc3I)c2cc1OC`, the figure is 6.2 nM.
On the same count and under the same terms, as for `COc1cc2ncc(C#N)c(Nc3c(Cl)cccc3Cl)c2cc1OC`, the figure is 61 nM; as for `COc1cc2ncc(C#N)c(Sc3ccc(Cl)cc3Cl)c2cc1OC`, 2200 nM.
Molecule `COc1cc2ncc(C(=O)O)c(Nc3ccc(Cl)cc3Cl)c2cc1OC` registered an inhibition in experiment [2] of less than 20%.
As to `COc1cc2ncc(C#N)c(Nc3ccc(Cl)cc3)c2cc1OC`, the IC50 in experiment [1] worked out at 53 nM.
The same measure, in the same setting: as for `COc1cc2ncc(C#N)c(Nc3ccc(Cl)cc3F)c2cc1OC`, the figure is 53 nM.
On the same count and under the same terms, to `COc1cc2ncc(C#N)c(Nc3ccc(Br)cc3Cl)c2cc1OC` belongs 15 nM; to `COc1cc2ncc(C#N)c(Nc3cccc(Cl)c3Cl)c2cc1OC`, 90 nM.
On the same count and under the same terms, to `COc1cc2c(Nc3ccc(Cl)cc3Cl)c(C#N)cnc2cc1OCCCN1CCC(O)CC1` belongs 3.5 nM; to `CCCCOc1cc2ncc(C#N)c(Nc3ccc(Cl)cc3Cl)c2cc1OCCCC`, 160 nM.
Regarding `COc1cc2ncc(C#N)c(Nc3cc(Cl)cc(Cl)c3)c2cc1OC`, the IC50 in experiment [1] was 1100 nM. This IC50 is about 6.9-fold higher than that of the molecule before.
With `COc1cc2c(Nc3ccc(Cl)cc3Cl)c(C#N)cnc2cc1OCCCN1CCOCC1`, inhibition in experiment [1] was half-maximal at 3.8 nM (IC50). Against the preceding molecule, the IC50 is about 290-fold lower.
`COc1cc2ncc(C#N)c(NC(=O)c3ccc(Cl)cc3Cl)c2cc1OC` came in with an inhibition in experiment [2] of less than 20%.
Same read-out and setting: as for `COc1cc(OC)c2c(Nc3ccc(Cl)cc3Cl)c(C#N)cnc2c1`, the figure is 52%.
As for `COc1cc2ncc(C=O)c(Nc3ccc(Cl)cc3Cl)c2cc1OC`, the IC50 in experiment [1] was 250 nM.
As to `COc1cccc2c(Nc3ccc(Cl)cc3Cl)c(C#N)cnc12`, in experiment [2], the inhibition is less than 20%.
Same read-out and setting: to `COc1cc2ncc(C(N)=O)c(Nc3ccc(Cl)cc3Cl)c2cc1OC` belongs less than 20%.
Regarding `COc1cc2nccc(Nc3ccc(Cl)cc3Cl)c2cc1OC`, half-maximal inhibition in experiment [1] (IC50) was put at 84 nM.
On the same count and under the same terms, to `COc1ccc2c(Nc3ccc(Cl)cc3Cl)c(C#N)cnc2c1` belongs 200 nM.
Still for that read-out and setting: as for `COc1cc2c(Nc3ccc(Cl)cc3Cl)c(C#N)cnc2cc1OCCCN1CCN(C)CC1`, the figure is 8.7 nM.
Consider `COc1cc2/c(=N/c3ccc(Cl)cc3Cl)c(C#N)cn(C)c2cc1OC`, for which the inhibition in experiment [2] was less than 20%.
`COc1cc2ncc(C#N)c(Nc3ccc(I)cc3Cl)c2cc1OC` displayed an IC50 in experiment [1] of 95 nM.
Take `N#Cc1cnc2cc(O)c(O)cc2c1Nc1ccc(Cl)cc1Cl`: the inhibition in experiment [2] is less than 20%.
In experiment [1], `COc1cc2ncc(C#N)c(Nc3ccc(Cl)cc3Cl)c2cc1OCCCN1CCOCC1` returned an IC50 of 220 nM.
In the case of `COc1cc2ncc(C#N)c(N(C)c3ccc(Cl)cc3Cl)c2cc1OC`, the inhibition in experiment [2] was found to be 32%.
The same measure, in the same setting: to `COc1cc2ncc(CO)c(Nc3ccc(Cl)cc3Cl)c2cc1OC` belongs less than 20%.
On the same count and under the same terms, as for `COc1cc2ncc(C#N)c(Oc3ccc(Cl)cc3Cl)c2cc1OC`, the figure is 37%.
Turning to `COc1cc2ncc(C#N)c(Nc3ccc(Cl)cc3Cl)c2cc1OC`, the IC50 in experiment [3] was 23 nM; in experiment [4], 130 nM; in experiment [1], 30 nM; in experiment [5] it was 270 nM.
`COc1cc2ncc(C#N)c(Nc3ccccc3Cl)c2cc1OC`: half-maximal inhibition in experiment [1] (IC50) was put at 95 nM. This lies in the double-digit nanomolar range.
Still for that read-out and setting: to `CCOc1cc2ncc(C#N)c(Nc3ccc(Cl)cc3Cl)c2cc1OCC` belongs 11 nM; to `N#Cc1cnc2cc(OCCCN3CCOCC3)c(OCCCN3CCOCC3)cc2c1Nc1ccc(Cl)cc1Cl`, 19 nM.
Turning to `COc1cc2ncnc(Nc3ccc(Cl)cc3Cl)c2cc1OC`, the half-maximal inhibitory concentration (IC50) in experiment [1] was 250 nM.
Turning to `COc1cc2ncc(C#N)c(NCc3ccc(Cl)cc3Cl)c2cc1OC`, the inhibition in experiment [2] amounted to 24%.
Regarding `COc1cc2ncc(C#N)c(Nc3cc(Cl)ccc3Cl)c2cc1OC`, half-maximal inhibition in experiment [1] (IC50) required 40 nM. That is a double-digit nanomolar value.
The same measure, in the same setting: as for `COc1cc2ncc(C#N)c(Nc3ccc(Cl)c(Cl)c3)c2cc1OC`, the figure is 57 nM; as for `COc1cc2ncc(C#N)c(Nc3ccc(Cl)cc3Br)c2cc1OC`, 10 nM.

The values above are taken from ChEMBL document CHEMBL1134365, “Synthesis and Src kinase inhibitory activity of a series of 4-phenylamino-3-quinolinecarbonitriles” (J Med Chem, 2001).
